Measured values taken from ChEMBL document CHEMBL4513216, “Probing the Open Global Health Chemical Diversity Library for Multistage-Active Starting Points for Next-Generation Antimalarials” (ACS Infect Dis, 2020).

Experiment: Toxicity liver stage against HepG2, at 10uM
Assay type: cell-based
Set-up: test concentration 10 uM, cell line HepG2-A16-CD81EGFP
Conditions: human, HepG2-A16-CD81EGFP cells; read-out: INHIBITION
In short: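 Uninfected HepG2-A16-CD81EGFP cells, 3 × 10^3 per well, 1536-well, plated on prespotted compound at 10 μM final, parasite-free screening media added to match infected plates; puromycin 10 μM positive, DMSO 0.5% negative; run in parallel with 48 h PbLuc assay at 37 °C, 5% CO2; viability by CellTiter-Glo luminescence, normalized to controls.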

| SMILES | cytotoxicity at 10 µM [%] |
| --- | --- |
| COc1ncccc1C(=O)N1CC[C@H]2C[C@H](c3noc(C)n3)O[C@@H]2C1 | 5.31 |
| O=C(c1cc(COc2ccc3c(c2)OCO3)[nH]n1)N1CC=CC1CO (stereo unspecified) | -6.49 |
| Cc1ccc(NC(=O)CNc2ccccc2C(N)=O)c(C)c1 | 1.15 |
| COC(=O)c1cccc2nc([C@H]3CCN(Cc4ccccc4F)C3)oc12 | -5.46 |
| CCC1(CNC(=O)NC(c2nnc3n2CCC3)C(C)C)CCC1 (stereo unspecified) | 0.864 |
| CCCS(=O)(=O)N1CC(=O)N(Cc2ccccc2OC)CC(O)C1 (stereo unspecified) | -7.44 |
| CCOc1cc(C(=O)N2CCCC(c3noc(C)n3)C2)ccn1 (stereo unspecified) | -4.49 |
| CCN(Cc1cccc(F)c1)c1ccc2nnnn2n1 | 15.4 |
| Cc1cccc(N2CCCC3(C2)CN(S(=O)(=O)C2CC2)CCO3)c1 (stereo unspecified) | 11 |
| CC(C)NC(=O)C1Cc2nc(-c3ccsc3)sc2N1CC1CC1 (stereo unspecified) | 6.61 |
| c1ccc(C2(NCC3CNc4ccnn4C3)CCC2)cc1 (stereo unspecified) | -5.34 |
| Cc1cc(C(=O)N2CCCC(N3CCCCCC3)C2)nn1C(C)(C)C (stereo unspecified) | -4.4 |
| O=C(Cn1cnc2sccc2c1=O)NCCCc1nnc2ccccn12 | 5.84 |
| COc1cccc(Cn2c(C)c(C)oc2=O)c1OC | -2.34 |
| Cn1c(=O)c2cc(C(=O)NCc3ccccn3)ccc2n(C)c1=O | -6.14 |
| CC(C(=O)NC1CC1)n1nc(-c2cccs2)cc(N)c1=O (stereo unspecified) | 10.9 |
| CCn1cc(NC(=O)C2CCN(Cc3nc(C(C)C)no3)CC2)cn1 | 0.449 |
| Cc1nnc2n1CCN(Cc1csc(COc3ccccc3)n1)C2 | -14.3 |
| NC(=O)C1CCN(C(=O)NCc2ccccc2Cn2ccnc2)CC1 | -0.302 |
| Cc1ccccc1C(=O)NCCCN1CCc2ccccc2C1 | -16.5 |
| COC(=O)CC1CCCCN1CC(=O)Nc1cc(F)ccc1F (stereo unspecified) | 6.55 |
| CCCc1nnc(NC(=O)NC(CCO)c2cccs2)s1 (stereo unspecified) | -7.38 |
| CC(C)n1cc(CN2CCCN(C(=O)c3cc(Cl)c[nH]3)CC2)cn1 | -10.9 |

| SMILES | cytotoxicity at 10 µM [%] |
| --- | --- |
| Cc1nc(C)n(C2CCCN(C(=O)c3cc(C4CC4)on3)C2)n1 (stereo unspecified) | -3.87 |
| COC(=O)[C@@H]1C[C@H](NC(=O)c2cc(=O)[nH]c3ccc(C)cc23)CN1C | 6.46 |
| CC1N(c2cnn(C)c2)C(=O)COC12CCN(CC1CC1)CC2 (stereo unspecified) | 3.68 |
| O=C(NCCN1CCCS1(=O)=O)c1scnc1Cl | -3.67 |
| COCCN(C)C(=O)Nc1ccc2c(ccn2CCOC)c1 | -3.83 |
| NC(=O)C1(CCCc2ccccn2)CCCN(CCO)C1 (stereo unspecified) | 3.38 |
| Cc1cc(S(=O)(=O)Nc2cccc(-n3cccc3)c2)sc1C(=O)O | -2.23 |
| NC1(C(=O)NCC2CCCN(Cc3cccc4nonc34)C2)CCC1 (stereo unspecified) | -43.8 |
| O=C(NCCn1ccnc1)c1csc2c1CCCC2 | -1.34 |
| CC1=N[C@@]2(CC[C@@H]3CN(CC4CC4)C[C@@H]32)C(=O)N1CC1CC1 | 3.82 |
| CC(C)[C@H](NC(=O)NC1CCS(=O)(=O)C1)C(=O)NCc1ccccc1 (stereo partly specified) | 7.39 |
| N#Cc1ccc(S(=O)(=O)NC(=O)C2CC(c3ccccc3)=NO2)cc1 (stereo unspecified) | 0.462 |
| COc1ccccc1CNC(=O)CNc1ccccc1C(C)=O | 4.7 |
| Cc1ccc2nc(CN3CCN(C4CCCC4)C(=O)C3)cc(O)c2c1 | -0.803 |
| COCC(NC(=O)c1ccoc1C)c1cccc(C(F)(F)F)c1 (stereo unspecified) | -5.95 |
| COCCOCC(=O)Nc1ccccc1F | 14.7 |
| CCN(CC)C(=O)Cn1cc(-c2nc(-c3ccccc3C)no2)nn1 | -2.46 |
| Cn1cccc1C(O)CNC(=O)COc1ccc(Cl)cc1Cl (stereo unspecified) | -1.23 |
| Cc1cccc(C(C)(C)CNC(=O)CCSc2nnnn2C)c1 | -1.09 |
| CC(C)(C)c1noc(CCC(=O)N(CC2CCOC2)C2CC2)n1 (stereo unspecified) | 2.66 |
| CN(CCn1cccn1)S(=O)(=O)N1CCCC1c1ccco1 (stereo unspecified) | -9.56 |
| CCS(=O)(=O)N1C[C@H]2CCC[C@@]2(COc2ccccn2)C1 | -4.09 |
| CCSCc1csc(-c2ccc(S(C)(=O)=O)cc2)n1 | 8.21 |

| SMILES | cytotoxicity at 10 µM [%] |
| --- | --- |
| O=C([C@@H]1CCS(=O)(=O)[C@@H]2CN(c3ncccn3)C[C@@H]21)N1CCOCC1 | -100 |
| Cn1cc(CCCNC(=O)NC2CCN(CC(F)(F)F)C2=O)cn1 (stereo unspecified) | 6.51 |
| Cn1ccnc1CN1CCN(Cc2cc(C#N)ccc2F)CC1 | -4.52 |
| Cc1nc(CN2CCCN(CC(=O)Nc3cccnc3)CC2)no1 | 2.31 |
| CC(CC(=O)Nc1ncn(CC(=O)N2CCCCCC2)n1)C1CC1 (stereo unspecified) | 5.75 |
| CN(C)CCN1CCC(NC2CSCCc3ccccc32)CC1 (stereo unspecified) | -8.77 |
| O=C(CN(C1=NCCCC1)c1ccccc1)c1ccc2c(c1)OCCO2 | 8.9 |
| CC(=O)N1CCCC(c2nccnc2-c2ccc(CO)cc2)C1 (stereo unspecified) | 1.03 |
| CN1CCN(C[C@@H]2OC[C@H]3CN(CCc4ccccc4)CC[C@H]32)CC1 | 8.84 |
| COc1c(C2CCCN2C(=O)c2ccoc2C)c(C)nn1C (stereo unspecified) | 0.243 |
| Cc1nc(C)n(CC2CCCN2CC(=O)Nc2c(C)n[nH]c2C)n1 (stereo unspecified) | -7.66 |
| CCCN(CCC)C(=O)CN(C)Cc1cnc(C)s1 | 20.9 |
| CC(C)N1CC[C@H]2[C@H](C[C@@H](Cn3cccn3)N2c2nccs2)C1 | 3.28 |
| O=C(c1ncoc1-c1ccco1)N1CCCN(c2ncccn2)CC1 | 2.7 |
| OCCN(Cc1nc(-c2ccc3c(c2)OCO3)no1)CC1CC1 | 8.37 |
| COC(=O)[C@@H]1Cc2c[nH]c3cccc(c23)[C@H](CC(C)C)N1 | 9.57 |
| O=C(c1cnn2c1OCCC2)N1CCC(Cc2ccccc2)CC1 | 0.524 |
| O=C(Cn1cc(C(=O)O)ccc1=O)Nc1ccc(F)cc1Cl | 0.381 |
| CCOc1ccc(Cl)cc1CCNC(=O)Cn1nc(C)ccc1=O | -3.91 |
| O=S(=O)(NCc1ccccc1Cn1cncn1)C1CCCC1 | 0.674 |
| O=C(c1cccc(S(=O)(=O)NCCCc2ccco2)c1)N1CCOCC1 | -23.6 |
| c1cnnc(N2CCCC(NCc3ccc(-n4cccn4)cc3)C2)c1 (stereo unspecified) | 0.241 |
| Cc1cccnc1NC(=O)c1ccc(F)c(S(=O)(=O)N2CCC2)c1 | 4.5 |

| SMILES | cytotoxicity at 10 µM [%] |
| --- | --- |
| Cc1cnn(CCC(=O)N2CCN(c3nccs3)CC2)c1 | -8.03 |
| CC(C)Nc1ncnc2c1CCN(C(=O)NCc1cccc(F)c1)CC2 | -110 |
| COc1c(CNCc2cccnc2OC2CCCC2)c(C)nn1C | -2.01 |
| Cc1n[nH]cc1CNC(C(=O)N1CCOCC1)c1ccccc1 (stereo unspecified) | 7.57 |
| Cc1cc(=O)n2ncnc2n1CC(O)c1ccc(F)cc1F (stereo unspecified) | -1.2 |
| CNC(=O)Cc1noc(-c2cc3c(s2)CCC(C)(C)C3)n1 | 3.57 |
| OCc1cc2ccccc2nc1NCC1(O)CCC1 | -46.9 |
| Cc1nc(C)n(C2CCCN(C(=O)c3ccnc(N(C)C)c3)C2)n1 (stereo unspecified) | -8.36 |
| CCc1nc(CN2CCCC(N(C)Cc3cnc(C)s3)C2)no1 (stereo unspecified) | 2.89 |
| CC(=O)N1CCC2(CC1)c1ncc(-c3ccccc3)n1CCN2C(C)=O | 10.5 |
| CC(C)n1cc2cc(NC(=O)Cn3cnnn3)ccc2n1 | -138 |
| CCN1CCNC(=O)C12CCN(C(=O)Cc1ccccn1)CC2 | 4.71 |
| CCC(C(=O)NCc1ccn(-c2ccc(F)cc2)n1)N1CCCC1=O (stereo unspecified) | -5.63 |
| CC(Cn1cccn1)NC(=O)NCc1cccnc1 (stereo unspecified) | -0.088 |
| COCCC1(CO)CCCN(Cc2ccc(C#N)cc2)C1 (stereo unspecified) | -156 |
| O=C(NCC1(c2cccc(F)c2)CC1)N1CCC2(CCOC2)C1 (stereo unspecified) | 2.82 |
| CCc1nc(NC(=O)NCCc2cccc(C)n2)nn1C | 2.48 |
| O=C(c1nsc(Cl)c1Cl)N1CCc2nc3sccc3c(=O)n2CC1 | -20.4 |
| CNC(=O)CN(C(=O)c1cc(C(C)C)no1)c1cccc(F)c1 | 9.77 |
| CCOc1ncccc1NC(=O)c1sccc1C | -16.1 |
| O=C(CN1CC(n2cccn2)C1)NCCc1c[nH]c2ccccc12 | -4.74 |
| CC(=O)Nc1nc(-c2ccc(C)c(C)c2)c[nH]1 | -19.3 |
| NC(=O)COc1cccc(CN2CCCC2c2ccc[nH]2)c1 (stereo unspecified) | 8.58 |

| SMILES | cytotoxicity at 10 µM [%] |
| --- | --- |
| Cc1nc(CN2C(=O)CC[C@@H]3[C@H]2CCN3C2CCOC2)cs1 (stereo partly specified) | -141 |
| CCN(CCc1nc2cc(C)ccc2[nH]1)C(=O)[C@@H](N)COC | -2.64 |
| NC(Cc1nc(-c2ccccc2)no1)c1ccccc1 (stereo unspecified) | -5.08 |
| COc1ccc(CCNC(=O)C(C)Nc2cc(C)ccc2C)cc1 (stereo unspecified) | -5.71 |
| CO[C@H]1CCN(S(=O)(=O)c2cn(C)cn2)[C@H]1Cc1cccnc1 | -9.31 |
| Cc1nn(C)cc1CN1CCCCCC1c1ccccc1Cl (stereo unspecified) | 7.49 |
| OCC1CCCCN1Cc1nc(Cc2ccccc2)no1 (stereo unspecified) | 5.13 |
| Cc1nn(C)c(N2CCOCC2)c1CNCc1ccc2c(c1)OCO2 | -17.8 |
| O=c1c(NCCCO)c(N2CCN(c3ccccc3)CC2)c1=O | -3.66 |
| CCc1nnc2n1CCN(C(=O)c1cnc(C3CC3)s1)C2 | 9.21 |
| CCCNc1ccc(C(=O)NCCc2ccc(Cl)cc2)cn1 | -1.05 |
| Cc1ccoc1C(=O)N1CCOC2(CCCC2)C1 | -4.55 |
| CN(CC1Cc2ccccc2CN1C)C(=O)Cc1cccs1 (stereo unspecified) | -0.661 |
| CN(C)Cc1nc(C(C)(C)NC(=O)c2nc3ccccc3s2)no1 | 8.61 |
| CC(C)N(C)Cc1n[nH]c2c1CCN(C(=O)c1ccc[nH]1)C2 | -133 |
| O=C(C1CC1)N1CCCC(c2nc(O)cc(-c3ccncc3)n2)C1 (stereo unspecified) | 31.2 |
| Cc1nc(CN(C)C2CCCN(c3cccnn3)C2)no1 (stereo unspecified) | -7.1 |
| CC(c1ccccc1)N(C)C(=O)CN1CCCc2cc(F)cc(F)c21 (stereo unspecified) | 27.3 |
| O=C(C1CCOCC1)N1CCC(OCc2cccnc2)CC1 | 2.12 |
